# Experimental data as given in ChEMBL document CHEMBL3627671, “Novel derivatives of nitro-substituted salicylic acids: Synthesis, antimicrobial activity and cytotoxicity” (Bioorg Med Chem, 2015).
# What was measured:
# [1] = test system: Mycobacterium tuberculosis; test: Antimycobacterial activity against Mycobacterium tuberculosis H37Rv 331/88 after 14 days; assay type: functional; details: H37Rv 331/88, 336 h
# [2] = test system: Mycobacterium tuberculosis; test: Antimycobacterial activity against Mycobacterium tuberculosis H37Rv 331/88 after 21 days; assay type: functional; details: H37Rv 331/88, 504 h
# [3] = test system: Mycobacterium avium; test: Antimycobacterial activity against Mycobacterium avium 330/80 after 14 days; assay type: functional; details: 330/80, 336 h
# [4] = test system: Mycobacterium avium; test: Antimycobacterial activity against Mycobacterium avium 330/80 after 21 days; assay type: functional; details: 330/80, 504 h
# [5] = test system: Mycobacterium kansasii; test: Antimycobacterial activity against Mycobacterium kansasii 235/80 after 7 days; assay type: functional; details: 235/80, 168 h
# In short: (§1)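 Šula's semisynthetic medium micromethod at 37 °C, read after 7, 14 and 21 days. The 1.0 McFarland suspension was diluted 10^-4. MIC determined. 6509/96 is a clinical isolate.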
# [6] = test system: Mycobacterium kansasii; test: Antimycobacterial activity against Mycobacterium kansasii 235/80 after 14 days; assay type: functional; details: 235/80, 336 h; in short: as §1
# [7] = test system: Mycobacterium kansasii; test: Antimycobacterial activity against Mycobacterium kansasii 235/80 after 21 days; assay type: functional; details: 235/80, 504 h; in short: as §1
# [8] = test system: Mycobacterium kansasii; test: Antimycobacterial activity against Mycobacterium kansasii 6509/96 after 7 days; assay type: functional; details: 6509/96, 168 h; in short: as §1
# [9] = test system: Mycobacterium kansasii; test: Antimycobacterial activity against Mycobacterium kansasii 6509/96 after 14 days; assay type: functional; details: 6509/96, 336 h; in short: as §1
# [10] = test system: Mycobacterium kansasii; test: Antimycobacterial activity against Mycobacterium kansasii 6509/96 after 21 days; assay type: functional; details: 6509/96, 504 h; in short: as §1
# [11] = test system: Staphylococcus aureus; test: Antibacterial activity against Staphylococcus aureus CCM 4516/08 after 24 hrs by microdilution broth method; assay type: functional; details: CCM 4516/08, 24 h
# [12] = test system: Staphylococcus aureus; test: Antibacterial activity against Staphylococcus aureus CCM 4516/08 after 48 hrs by microdilution broth method; assay type: functional; details: CCM 4516/08, 48 h
# [13] = test system: Staphylococcus aureus; test: Antibacterial activity against methicillin-resistant Staphylococcus aureus H 5996/08 after 24 hrs by microdilution broth method; assay type: functional; details: H 5996/08, 24 h
# [14] = test system: Staphylococcus aureus; test: Antibacterial activity against methicillin-resistant Staphylococcus aureus H 5996/08 after 48 hrs by microdilution broth method; assay type: functional; details: H 5996/08, 48 h
# [15] = test system: Staphylococcus epidermidis; test: Antibacterial activity against Staphylococcus epidermidis H 6966/08 after 24 hrs by microdilution broth method; assay type: functional; details: H 6966/08, 24 h
# In short: (§2)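 Mueller-Hinton broth microdilution (modified M07-A07), pH 7.4 (±0.2). Compounds dissolved in DMSO, tested at final 500 to 0.49 µmol/L. Inoculum in sterile water matched to 0.5 McFarland. Incubated in the dark, humid atmosphere, 35 °C, read at 24 and 48 h visually and at 540 nm. MIC taken as ≥95% growth reduction (IC95) versus control.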
# [16] = test system: Staphylococcus epidermidis; test: Antibacterial activity against Staphylococcus epidermidis H 6966/08 after 48 hrs by microdilution broth method; assay type: functional; details: H 6966/08, 48 h; in short: as §2
# [17] = test system: Enterococcus sp.; test: Antibacterial activity against Enterococcus sp. J 14365/08 after 24 hrs by microdilution broth method; assay type: functional; details: J 14365/08, 24 h; in short: as §2
# [18] = test system: Enterococcus sp.; test: Antibacterial activity against Enterococcus sp. J 14365/08 after 48 hrs by microdilution broth method; assay type: functional; details: J 14365/08, 48 h; in short: as §2
# [19] = test system: Escherichia coli; test: Antibacterial activity against Escherichia coli CCM4517 after 24 hrs by microdilution broth method; assay type: functional; details: CCM4517, 24 h; in short: as §2
# [20] = test system: Escherichia coli; test: Antibacterial activity against Escherichia coli CCM4517 after 48 hrs by microdilution broth method; assay type: functional; details: CCM4517, 48 h; in short: as §2
# [21] = test system: Klebsiella pneumoniae; test: Antibacterial activity against Klebsiella pneumoniae D 11750/08 after 24 hrs by microdilution broth method; assay type: functional; details: D 11750/08, 24 h; in short: as §2
# [22] = test system: Klebsiella pneumoniae; test: Antibacterial activity against Klebsiella pneumoniae D 11750/08 after 48 hrs by microdilution broth method; assay type: functional; details: D 11750/08, 48 h; in short: as §2
# [23] = test system: Klebsiella pneumoniae; test: Antibacterial activity against ESBL-positive Klebsiella pneumoniae J 14368/08 after 24 hrs by microdilution broth method; assay type: functional; details: J 14368/08, 24 h; in short: as §2
# [24] = test system: Klebsiella pneumoniae; test: Antibacterial activity against ESBL-positive Klebsiella pneumoniae J 14368/08 after 48 hrs by microdilution broth method; assay type: functional; details: J 14368/08, 48 h; in short: as §2
# [25] = test system: Pseudomonas aeruginosa; test: Antibacterial activity against Pseudomonas aeruginosa CCM 1961 after 24 hrs by microdilution broth method; assay type: functional; details: CCM 1961, 24 h; in short: as §2
# [26] = test system: Pseudomonas aeruginosa; test: Antibacterial activity against Pseudomonas aeruginosa CCM 1961 after 48 hrs by microdilution broth method; assay type: functional; details: CCM 1961, 48 h; in short: as §2
# [27] = test system: Candida albicans; test: Antifungal activity against Candida albicans ATCC 44859 after 24 hrs by microdilution broth method; assay type: functional; details: ATCC 44859, 24 h
# In short: (§3)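 CLSI M27-A3 broth microdilution in RPMI 1640 with glutamine, buffered to pH 7.0 with MOPS; DMSO diluent. Yeast inoculum 5 × 10^3 ± 0.2 CFU/mL. Moulds grown on Sabouraud agar 3–10 days before spore harvest, final inoculum 0.5-5 × 10^4 CFU/mL, checked in a Bürker chamber. Incubated dark, humid, 35 °C, read at 24 and 48 h visually and at 540 nm. MIC taken as ≥80% (yeasts) or ≥50% (filamentous) growth reduction versus control.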
# [28] = test system: Candida albicans; test: Antifungal activity against Candida albicans ATCC 44859 after 48 hrs by microdilution broth method; assay type: functional; details: ATCC 44859, 48 h; in short: as §3
# [29] = test system: Candida tropicalis; test: Antifungal activity against Candida tropicalis 156 after 24 hrs by microdilution broth method; assay type: functional; details: Candida tropicalis, 156, 24 h; in short: as §3
# [30] = test system: Candida tropicalis; test: Antifungal activity against Candida tropicalis 156 after 48 hrs by microdilution broth method; assay type: functional; details: Candida tropicalis, 156, 48 h; in short: as §3
# [31] = test system: Pichia kudriavzevii; test: Antifungal activity against Candida krusei E28 after 24 hrs by microdilution broth method; assay type: functional; details: E28, 24 h; in short: as §3
# [32] = test system: Pichia kudriavzevii; test: Antifungal activity against Candida krusei E28 after 48 hrs by microdilution broth method; assay type: functional; details: E28, 48 h; in short: as §3
# [33] = test system: Nakaseomyces glabratus; test: Antifungal activity against Candida glabrata 20/I after 24 hrs by microdilution broth method; assay type: functional; in short: as §3
# [34] = test system: Nakaseomyces glabratus; test: Antifungal activity against Candida glabrata 20/I after 48 hrs by microdilution broth method; assay type: functional; in short: as §3
# [35] = test system: Trichosporon asahii; test: Antifungal activity against Trichosporon asahii 1188 after 24 hrs by microdilution broth method; assay type: functional; details: Trichosporon asahii, 1188, 24 h; in short: as §3
# [36] = test system: Trichosporon asahii; test: Antifungal activity against Trichosporon asahii 1188 after 48 hrs by microdilution broth method; assay type: functional; details: Trichosporon asahii, 1188, 48 h; in short: as §3
# [37] = test system: Aspergillus fumigatus; test: Antifungal activity against Aspergillus fumigatus 231 after 24 hrs by microdilution broth method; assay type: functional; details: Aspergillus fumigatus, 231, 24 h; in short: as §3
# [38] = test system: Aspergillus fumigatus; test: Antifungal activity against Aspergillus fumigatus 231 after 48 hrs by microdilution broth method; assay type: functional; details: Aspergillus fumigatus, 231, 48 h; in short: as §3
# [39] = test system: Lichtheimia corymbifera; test: Antifungal activity against Absidia corymbifera 272 after 24 hrs by microdilution broth method; assay type: functional; details: Lichtheimia corymbifera, 272, 24 h; in short: as §3
# [40] = test system: Lichtheimia corymbifera; test: Antifungal activity against Absidia corymbifera 272 after 48 hrs by microdilution broth method; assay type: functional; details: Lichtheimia corymbifera, 272, 48 h; in short: as §3
# [41] = test system: Trichophyton mentagrophytes; test: Antifungal activity against Trichophyton mentagrophytes 445 after 24 hrs by microdilution broth method; assay type: functional; details: Trichophyton mentagrophytes, 445, 24 h
# [42] = test system: Trichophyton mentagrophytes; test: Antifungal activity against Trichophyton mentagrophytes 445 after 48 hrs by microdilution broth method; assay type: functional; details: Trichophyton mentagrophytes, 445, 48 h
# [43] = test system: HepG2; test: Cytotoxicity against human HepG2 cells after 24 hrs […]; assay type: cell-based; details: HepG2, 24 h
# [44] = Selectivity index, ratio of CI50 for human HepG2 cells to MIC100 for Mycobacterium tuberculosis H37Rv 331/88
compound,measurement,setting,value
O=C(Nc1cccc(Br)c1)c1ccc([N+](=O)[O-])cc1O,MIC,[1],16 µM
same,MIC,[2],16 µM
same,MIC,[3],32 µM
same,MIC,[4],62.5 µM
same,MIC,[5],8 µM
same,MIC,[6],16 µM
same,MIC,[7],16 µM
same,MIC,[8],16 µM
same,MIC,[9],16 µM
same,MIC,[10],16 µM
same,MIC,[11],3.9 µM
same,MIC,[12],3.9 µM
same,MIC,[13],3.9 µM
same,MIC,[14],3.9 µM
same,MIC,[15],3.9 µM
same,MIC,[16],3.9 µM
same,MIC,[17],500 µM
same,MIC,[18],500 µM
same,MIC,[19],500 µM
same,MIC,[20],> 500 µM
same,MIC,[21],500 µM
same,MIC,[22],500 µM
same,MIC,[23],500 µM
same,MIC,[24],500 µM
same,MIC,[25],> 500 µM
same,MIC,[26],> 500 µM
same,MIC,[27],> 500 µM
same,MIC,[28],> 500 µM
same,MIC,[29],> 500 µM
same,MIC,[30],> 500 µM
same,MIC,[31],62.5 µM
same,MIC,[32],250 µM
same,MIC,[33],> 500 µM
same,MIC,[34],> 500 µM
same,MIC,[35],31.2 µM
same,MIC,[36],125 µM
same,MIC,[37],> 500 µM
same,MIC,[38],> 500 µM
same,MIC,[39],250 µM
same,MIC,[40],500 µM
same,MIC,[41],62.5 µM
same,MIC,[42],250 µM
O=C(Nc1cccc(Cl)c1)c1ccc([N+](=O)[O-])cc1O,MIC,[1],8 µM
same,MIC,[2],16 µM
same,MIC,[3],32 µM
same,MIC,[4],62.5 µM
same,MIC,[5],8 µM
same,MIC,[6],16 µM
same,MIC,[7],16 µM
same,MIC,[8],16 µM
same,MIC,[9],16 µM
same,MIC,[10],16 µM
same,MIC,[11],7.81 µM
same,MIC,[12],15.6 µM
same,MIC,[13],7.81 µM
same,MIC,[14],15.6 µM
same,MIC,[15],7.81 µM
same,MIC,[16],15.6 µM
same,MIC,[17],500 µM
same,MIC,[18],> 500 µM
same,MIC,[19],> 500 µM
same,MIC,[20],> 500 µM
same,MIC,[21],> 500 µM
same,MIC,[22],> 500 µM
same,MIC,[23],> 500 µM
same,MIC,[24],> 500 µM
same,MIC,[25],> 500 µM
same,MIC,[26],> 500 µM
same,MIC,[27],> 500 µM
same,MIC,[28],> 500 µM
same,MIC,[29],> 500 µM
same,MIC,[30],> 500 µM
same,MIC,[31],62.5 µM
same,MIC,[32],125 µM
same,MIC,[33],> 500 µM
same,MIC,[34],> 500 µM
same,MIC,[35],62.5 µM
same,MIC,[36],125 µM
same,MIC,[37],62.5 µM
same,MIC,[38],125 µM
same,MIC,[39],62.5 µM
same,MIC,[40],250 µM
same,MIC,[41],62.5 µM
same,MIC,[42],62.5 µM
O=C(Nc1ccc(C(F)(F)F)cc1)c1cccc([N+](=O)[O-])c1O,MIC,[1],32 µM
same,MIC,[2],32 µM
same,MIC,[3],250 µM
same,MIC,[4],250 µM
same,MIC,[5],62.5 µM
same,MIC,[6],125 µM
same,MIC,[7],125 µM
same,MIC,[8],62.5 µM
same,MIC,[9],62.5 µM
same,MIC,[10],125 µM
same,IC50,[43],8 µM
same,Selectivity Index,[44],0.25
